Assay results gathered from unrelated publications.
Compare with care: the assays were run in different laboratories.
Target: Muscle, skeletal receptor tyrosine-protein kinase (MUSK, Homo sapiens, UniProt O15146)
One construct used (O15146 24-869): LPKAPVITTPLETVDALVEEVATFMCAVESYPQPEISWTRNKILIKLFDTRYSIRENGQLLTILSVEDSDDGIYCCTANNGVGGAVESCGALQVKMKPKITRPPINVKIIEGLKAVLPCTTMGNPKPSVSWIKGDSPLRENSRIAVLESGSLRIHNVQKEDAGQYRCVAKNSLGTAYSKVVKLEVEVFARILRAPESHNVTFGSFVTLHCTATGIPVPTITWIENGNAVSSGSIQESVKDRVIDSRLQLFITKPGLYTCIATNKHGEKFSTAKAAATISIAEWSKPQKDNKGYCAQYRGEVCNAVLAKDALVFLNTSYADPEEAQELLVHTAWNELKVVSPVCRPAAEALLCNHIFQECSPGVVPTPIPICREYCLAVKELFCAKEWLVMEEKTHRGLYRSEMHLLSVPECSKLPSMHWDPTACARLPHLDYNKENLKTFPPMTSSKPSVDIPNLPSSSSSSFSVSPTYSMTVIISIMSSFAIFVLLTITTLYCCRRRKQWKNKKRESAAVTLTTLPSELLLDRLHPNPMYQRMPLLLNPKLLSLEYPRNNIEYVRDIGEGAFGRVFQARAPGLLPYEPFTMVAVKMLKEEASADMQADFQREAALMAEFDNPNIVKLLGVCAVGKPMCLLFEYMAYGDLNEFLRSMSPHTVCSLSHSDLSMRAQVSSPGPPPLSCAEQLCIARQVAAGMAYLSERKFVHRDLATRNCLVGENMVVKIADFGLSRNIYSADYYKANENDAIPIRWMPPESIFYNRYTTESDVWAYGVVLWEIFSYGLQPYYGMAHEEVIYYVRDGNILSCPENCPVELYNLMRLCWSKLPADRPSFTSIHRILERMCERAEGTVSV

SMILES	test	setting	quantity	value
Cc1sc(C(=O)NC2COC2)cc1-n1cc(NC(=O)Nc2c(F)cccc2Cl)cn1	enzyme activity, inhibitor	10 µM	remaining activity	103%
Cc1ccc(C(=O)Nc2ccc(CN3CCN(C)CC3)c(C(F)(F)F)c2)cc1C#Cc1cnc2cccnn12	enzyme activity, inhibitor	23.5 nM	remaining activity	8%
CCN(CC)CCNC(=O)c1c(C)[nH]c(/C=C2\C(=O)Nc3ccc(F)cc32)c1C	enzyme activity, inhibitor	0.3 µM	inhibition	98%
CCN(CC)c1ccc(C2=NNC(=O)CC2C)cc1[N+](=O)[O-] (stereo not shown)	enzyme activity, inhibitor	10 µM	remaining activity	85%
CC(C)(C)c1nc2c(s1)c1nc(N)ncc1c1ccc(NS(=O)(=O)c3c(F)cccc3F)c(F)c12	enzyme activity, inhibitor, radiometric	1 µM	remaining activity	80%
O=C(O)[C@@H]1[C@@H](Cn2nnc3ccccc3c2=O)CC[C@H]1C(=O)c1ccc(OCCC2CCOCC2)cc1	cell-free assay, competition with immobilised ligand	1 µM	remaining binding	100%
CNC(=O)c1cc(Oc2ccc(NC(=O)Nc3ccc(Cl)c(C(F)(F)F)c3)cc2)ccn1	enzyme activity, inhibitor	10 µM	inhibition	100%
CCCOc1ccc(OC)c(F)c1C(=O)c1ccc(C(=O)N[C@@H]2CNC[C@H]2NC(=O)c2ccc3[nH]ncc3c2)cc1	enzyme activity, inhibitor	10 µM	remaining activity	-1%
COc1cc2ncnc(Nc3ccc(Oc4ccccc4)c(C)c3C)c2cc1OC	enzyme activity, inhibitor	1 µM	inhibition	-2%
Cc1ccc(Nc2nccc(N(C)c3ccc4c(C)n(C)nc4c3)n2)cc1S(N)(=O)=O	enzyme activity, inhibitor	10 µM	inhibition	97%
CNCc1ccccc1-c1csc([C@H](C)Nc2nc(C)nc3cc(OC)c(OC)cc23)c1	cell-free assay, competition with immobilised ligand	1 µM	remaining binding	90%
Nc1ncnc2occ(-c3ccc(NC(=O)Nc4cc(C(F)(F)F)ccc4F)cc3)c12	cell-free assay, inhibitor	20 µM	remaining signal	0%
CC(=O)C1=C(C)N(c2cccc(C(F)(F)F)c2)C(=O)N[C@@H]1c1ccc(C#N)nc1	cell-free assay, competition with immobilised ligand	1 µM	remaining binding	100%
CC/C(=N\NC(=O)NCc1cccc(O)c1)c1ccc(O)c(C)c1O	enzyme activity, inhibitor	0.1 µM	inhibition	-3.4%
NS(=O)(=O)c1cc(NC(=O)Cc2ccccc2)ccc1Oc1cccc(Cl)c1	cell-free assay, competition with immobilised ligand	1 µM	remaining binding	100%
Cc1cnc(NC2CCOCC2)nc1-n1cnc(C(=O)NC(CN)c2cc(F)cc(Cl)c2)c1 (stereo not shown)	enzyme activity, inhibitor, radiometric	1 µM	remaining activity	97%
Cc1ccc(NC(=O)c2ccc(C)c(C(F)(F)F)c2)cc1C#Cc1nn(C2CCC(O)CC2)c2ncnc(N)c12 (stereo not shown)	cell-free assay	10 µM	remaining signal	70%
O=C1Nc2ccc(Cl)cc2C1=Cc1cc(Cl)c(O)c(Cl)c1	cell-free assay	0.5 µM	remaining signal	65.5%
Cc1ccc(C(=O)NCc2ccsc2)cc1C#Cc1cn(C(C)C)c2ncnc(N)c12	enzyme activity, inhibitor	1 µM	activity vs control	73%
C[C@H](NC(=O)c1cnc2n1[C@](C)(Cc1ccc(C#N)cc1)C(=O)N2c1cc(Cl)c(F)c(Cl)c1)C(=O)NC1(c2ccccn2)CC1	cell-free assay, competition with immobilised ligand	1 µM	remaining binding	100%
O=C(Nc1cnn(-c2csc(C(=O)NC3COC3)c2)c1)Nc1ccccc1Cl	enzyme activity, inhibitor	5 µM	remaining activity	94.5%
O=C(NCCCC1CCCCC1)c1ccc(CNC(=O)c2cnn(-c3ccccc3)c2C(F)(F)F)cc1	cell-free assay, competition with immobilised ligand	0.1 µM	remaining binding	100%
N#CCCc1ccc2c(c1)-c1[nH]c3ccc([N+](=O)[O-])cc3c1CC(=O)N2	cell-free assay	0.5 µM	remaining signal	63%
CC(=O)N1CCC(c2ccc(C(=O)NC(=N)N)cc2C(F)(F)F)CC1	cell-free assay, competition with immobilised ligand	1 µM	remaining binding	100%
Oc1cccc(-c2nc(N3CCOCC3)c3oc4ncccc4c3n2)c1	cell-free assay	0.5 µM	remaining signal	87.8%
